Assay results as given in ChEMBL document CHEMBL1124640, “Synthesis and biological evaluation of certain C-4 substituted pyrazolo[3,4-b]pyridine nucleosides” (1989).
Activity calls are given as the source filed them. The rule behind the calls is not given here.

Experiments:
Visna-maedi virus = assay: Antiviral activity against Visna virus in SCP cells.; type: functional, organism-based
Human alphaherpesvirus 2 = assay: Antiviral activity against herpes 2 virus in Vero cells.; type: functional, organism-based; settings: herpes simplex virus type2
Human adenovirus 2 = assay: Antiviral activity against adeno 2 virus in HeLa cells.; type: functional, organism-based
Semliki Forest virus = assay: Antiviral activity against semliki forest virus in Vero cells.; type: functional, organism-based
HeLa [1] = assay: Antiviral activity against rhino 1-A virus in HeLa cells; IA= Inactive; type: functional, cell-based; settings: Homo sapiens
Vero [2] = assay: Antiviral activity against Para Flu 3 virus in Vero cells; IA= Inactive; type: functional, cell-based; settings: Chlorocebus sabaeus
Lymphoblastoid cell = assay: Ability to inhibit de novo purine nucleotide biosynthesis at a concentration of 100 uM; type: functional; settings: Homo sapiens
Summary of the method: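 De novo purine nucleotide synthesis was measured as [14C]formate incorporation in cultured human lymphoblast cells, with compound at 100 μM. Results are given as percent inhibition.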

Vero [3] = assay: Antiviral activity against semliki forest virus in Vero cells; type: functional, cell-based; settings: Chlorocebus sabaeus
[4] = Cytotoxicity against human B-lymphoblastic cell line WI-L2; type: functional; settings: WIL2, read-out: ID50 (the source's name)
HeLa [5] = assay: Antiviral activity against rhino 1-A virus in HeLa cells; type: functional, Homo sapiens
L1210 = assay: Cytotoxicity against murine leukemic cell line L1210; type: functional; settings: Mus musculus, read-out: ID50 (the source's name)

Compound	Activity (Visna-maedi virus)	Activity (Human alphaherpesvirus 2)	Activity (Human adenovirus 2)	Activity (Semliki Forest virus)	Activity (HeLa [1])	Activity (Vero [2])	inhibition at 100 µM (Lymphoblastoid cell)	Activity (Vero [3])	IC50 [4]	Virus rating (HeLa [5])	IC50 (L1210)
OC[C@H]1OC(n2ncc3cccnc32)[C@@H](O)[C@@H]1O (stereo partly specified)	inactive	inactive	inactive	inactive							
COc1ccnc2c1cnn2C1O[C@H](CO)[C@@H](O)[C@@H]1O (stereo partly specified)	inactive	inactive	inactive	inactive							
OC[C@H]1O[C@@H](n2ncc3cccnc32)C[C@@H]1O	inactive	inactive	inactive	inactive							
OC[C@H]1OC(n2ncc3c(OCc4ccccc4)ccnc32)[C@H](O)[C@@H]1O (stereo partly specified)	inactive	inactive	inactive	inactive							
Nc1ccnc2c1cnn2C1O[C@H](CO)[C@@H](O)[C@@H]1O (stereo partly specified)	inactive	inactive	inactive	inactive	inactive	inactive					
OC[C@H]1OC(n2ncc3cccnc32)[C@H](O)[C@@H]1O (stereo partly specified)	inactive	inactive	inactive	inactive							
Nc1ccnc2c1cnn2C1O[C@H](CO)[C@@H](O)[C@H]1O (stereo partly specified)	inactive	inactive	inactive		inactive	inactive	36%	inactive			
O=C1CC=Nc2c1cnn2[C@H]1C[C@H](O)[C@@H](CO)O1	inactive	inactive	inactive	inactive							
[N-]=[N+]=Nc1ccnc2c1cnn2C1O[C@H](CO)[C@@H](O)[C@H]1O (stereo partly specified)	inactive	inactive	inactive	inactive	inactive	inactive	46%				
COc1ccnc2c1cnn2[C@H]1C[C@H](O)[C@@H](CO)O1	inactive	inactive	inactive	inactive							
OC[C@H]1O[C@@H](n2ncc3c(Cl)ccnc32)C[C@@H]1O	inactive	inactive	inactive	inactive							
COc1ccnc2c1cnn2C1O[C@H](CO)[C@@H](O)[C@H]1O (stereo partly specified)	inactive	inactive	inactive	inactive							
O=C1CC=Nc2c1cnn2C1O[C@H](CO)[C@@H](O)[C@H]1O (stereo partly specified)							80%		20 µM	0.6	> 100 µM
OC[C@H]1OC(n2ncc3c(O)ccnc32)[C@@H](O)[C@@H]1O (stereo partly specified)	inactive	inactive	inactive	inactive							
OC[C@H]1OC(n2ncc3c(Cl)ccnc32)[C@H](O)[C@@H]1O (stereo partly specified)	inactive	inactive	inactive	inactive	inactive	inactive	94%		18 µM		20 µM
Nc1ccnc2c1cnn2[C@H]1C[C@H](O)[C@@H](CO)O1	inactive	inactive	inactive	inactive							
OC[C@H]1OC(n2ncc3c(Cl)ccnc32)[C@@H](O)[C@@H]1O (stereo partly specified)	inactive	inactive	inactive	inactive							
